In PMC3555362 (Angewandte Chemie (International Ed. in English), 2011):
pKd: −log10 of the molar value. Square brackets hold non-standard residues; d marks the D form. Peptide text beside a SMILES is read from it. pT = C[C@@H](OP(=O)(O)O)[C@H](N)C(=O)O; pS = N[C@@H](COP(=O)(O)O)C(=O)O

Key:
[1] = target: polo-box domain (PBD) of Plk1, His6-PBD345-603 (Homo sapiens, UniProt P53350); test: isothermal titration calorimetry; format: binding
[2] = tested on: polo-box domain (PBD) of polo-like kinase 1 (Plk1), wild-type (His6-PBD345-603 WT); test: fluorescence-based thermal stability; format: binding, human; settings: for Thermal shift, Δ: difference between wild-type and Y417A/Y421A thermal shifts
Outline: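 Fluorescence-based thermal stability screen of phosphorylated test peptides derived from PBIP1 and TCERG1, run in parallel on wild-type Plk1 polo-box domain and on the Y417A/Y421A double mutant. The mutant was designed to weaken binding at the hydrophobic pocket, so the wild-type-minus-mutant shift reports pocket involvement.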

[3] = tested on: PBD of human Plk1 (GPLGSPEF-PBD371-594); test: X-ray crystal structure of peptide in complex with PBD; format: binding; settings: crystal structures 3P36 (DPPLHSpTA), 3P37 (FDPPLHSpTA), 3Q1I (FMPPPMSpSM)

Sequence of polo-box domain (PBD) of Plk1, His6-PBD345-603 (P53350 345-603): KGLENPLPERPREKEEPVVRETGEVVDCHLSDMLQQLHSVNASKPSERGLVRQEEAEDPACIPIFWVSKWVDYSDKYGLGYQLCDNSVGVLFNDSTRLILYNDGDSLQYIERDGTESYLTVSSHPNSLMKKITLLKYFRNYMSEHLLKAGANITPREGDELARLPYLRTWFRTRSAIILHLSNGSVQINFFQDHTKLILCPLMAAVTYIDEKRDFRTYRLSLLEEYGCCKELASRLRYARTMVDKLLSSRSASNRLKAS

Row | Compound | pKd [1] | Thermal shift, Δ [2] | hydrophobic pocket binding in crystal structure (in words) [3] | affinity by ITC (in words) ([1]; ITC, 25 °C, compared with peptides without Phe71) | difference in thermal shifts between wild-type and mutant protein (in words) ([2]; wild-type PBD versus Y417A/Y421A mutant)
1 | CSCC[C@H](NC(=O)[C@H](COP(=O)(O)O)NC(=O)[C@H](CO)NC(=O)[C@H](CCSC)NC(=O)[C@@H]1CCCN1C(=O)[C@@H]1CCCN1C(=O)[C@@H]1CCCN1C(=O)[C@H](CCSC)NC(=O)[C@H](Cc1ccccc1)NC(C)=O)C(N)=O [FMPPPMSpSM] (Ac-FMPPPMS[pS]M-NH2) | 3.29 | 0.0 °C | lack of hydrophobic pocket binding |  | 
2 | CC(=O)N[C@@H](Cc1ccccc1)C(=O)N[C@@H](CC(=O)O)C(=O)N1CCC[C@H]1C(=O)N1CCC[C@H]1C(=O)N[C@@H](CC(C)C)C(=O)N[C@@H](Cc1c[nH]cn1)C(=O)N[C@@H](CO)C(=O)N[C@H](C(=O)N[C@@H](C)C(N)=O)[C@@H](C)OP(=O)(O)O [FDPPLHSpTA] (Ac-FDPPLHS[pT]A-NH2) | 6.60 | 4.3 °C |  | increased affinity | significant difference in thermal shifts
3 | CC(=O)N[C@@H](CC(=O)O)C(=O)N1CCC[C@H]1C(=O)N1CCC[C@H]1C(=O)N[C@@H](CC(C)C)C(=O)N[C@@H](Cc1c[nH]cn1)C(=O)N[C@@H](CO)C(=O)N[C@H](C(=O)N[C@@H](C)C(N)=O)[C@@H](C)OP(=O)(O)O [DPPLHSpTA] (Ac-DPPLHS[pT]A-NH2) | 5.67 | −0.4 °C |  |  | 
4 | CC(=O)N[C@@H](C)C(=O)N[C@@H](CC(=O)O)C(=O)N1CCC[C@H]1C(=O)N1CCC[C@H]1C(=O)N[C@@H](CC(C)C)C(=O)N[C@@H](Cc1c[nH]cn1)C(=O)N[C@@H](CO)C(=O)N[C@H](C(=O)N[C@@H](C)C(N)=O)[C@@H](C)OP(=O)(O)O [ADPPLHSpTA] (Ac-ADPPLHS[pT]A-NH2) | 5.88 | −0.2 °C |  |  | 
